{
  "source": "ChEMBL document CHEMBL5329186",
  "about": "“Identification of novel 1,2,3-triazole isatin derivatives as potent SARS-CoV-2 3CLpro inhibitors via click-chemistry-based rapid screening” (RSC Med Chem, 2023)",
  "key": {"[1]": {"target": "Replicase polyprotein 1ab (Severe acute respiratory syndrome coronavirus 2) (UniProt P0DTD1)", "experiment": "Inhibition of SARS-CoV-2 MPro at 1 uM using MCAAVLQSGFR-Lys(Dnp)-Lys-NH2 as substrate incubated for 10 mins by FRET assay relative to control"}, "[2]": {"target": "Replicase polyprotein 1ab (Severe acute respiratory syndrome coronavirus 2, UniProt P0DTD1)", "experiment": "Inhibition of SARS-CoV-2 MPro using MCAAVLQSGFR-Lys(Dnp)-Lys-NH2 as substrate incubated for 10 mins by FRET assay", "in_short": "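Same 3CLpro FRET protocol (enzyme working 1.5 μM, substrate 500 μM, Tris/NaCl/glycerol buffer pH 7.3, 10 min 37 °C preincubation, ex 320/em 405 nm kinetic read for 10 min). Compounds were tested at 0.1, 0.5, 1 and 5 μM from 5 mM DMSO stocks. IC50 is the average of three independent experiments.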"}, "[3]": {"test_system": "Vero C1008", "experiment": "Cytotoxicity against African green monkey Vero E6 assessed as inhibition of cell growth at 20 uM incubated for 26 hrs", "type": "toxicity, cell-based", "conditions": "chlorocebus sabaeus, vero c1008, 26 h"}, "[4]": {"experiment": "Cytotoxicity against African green monkey Vero E6 assessed as inhibition of cell growth incubated for 26 hrs", "type": "toxicity, cell-based", "conditions": "chlorocebus sabaeus, Vero E6 cells (Vero C1008)", "in_short": "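Vero E6 cells were seeded at 1.7 × 10^4/well in DMEM high glucose/10% FBS and grown 24 h at 37 °C, 5% CO2. Compound was then added in DMEM/5% FBS, final 1% DMSO, for 26 h. Viability was read with the CellTiter 96 aqueous nonradioactive proliferation assay. Values are averages of three or more replicate assays.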"}, "[5]": {"target": "Replicase polyprotein 1ab (Severe acute respiratory syndrome coronavirus 2) (UniProt P0DTD1)", "experiment": "Inhibition of SARS-CoV-2 MPro at 5 uM using MCAAVLQSGFR-Lys(Dnp)-Lys-NH2 as substrate incubated for 10 mins by FRET assay", "in_short": "(§1)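 3CLpro FRET assay at 5 μM compound, run as the standard protocol (10 min 37 °C preincubation, ex 320/em 405 nm kinetic read). The assay buffer either contained 4 mM DL-dithiothreitol or had none added. Ebselen served as the control.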"}, "[6]": {"target": "Replicase polyprotein 1ab (Severe acute respiratory syndrome coronavirus 2) (UniProt P0DTD1)", "experiment": "Inhibition of SARS-CoV-2 MPro at 5 uM using MCAAVLQSGFR-Lys(Dnp)-Lys-NH2 as substrate in presence of DTT incubated for 10 mins by FRET assay", "in_short": "as §1"}},
  "note": "Activity calls are given as the source filed them. The calls are words filed in the database; no cut-off is given here.",
  "data": [
    {"smiles": "NC(=O)c1ccc2c(c1)C(=O)C(=O)N2Cc1ccc2ccccc2c1", "values": [
      {"measurement": "inhibition", "setting": "[1]", "value": 87.3, "unit": "%"},
      {"measurement": "IC50", "setting": "[2]", "value": 300, "unit": "nM"},
      {"measurement": "Activity", "setting": "[3]", "value": "Not Active"},
      {"measurement": "CC50 at 26 h", "setting": "[4]", "value": "< 2200", "unit": "nM"},
      {"measurement": "inhibition", "setting": "[5]", "value": "Active"},
      {"measurement": "inhibition", "setting": "[6]", "value": "Active"}
    ]},
    {"smiles": "O=c1c2ccccc2[se]n1-c1ccccc1", "values": [
      {"measurement": "inhibition", "setting": "[5]", "value": "Active"},
      {"measurement": "inhibition", "setting": "[6]", "value": "inactive"}
    ]},
    {"smiles": "NC(=O)c1ccc2c(c1)C(=O)C(=O)N2Cc1cn(Cc2ccc(S(N)(=O)=O)cc2)nn1", "values": [
      {"measurement": "inhibition", "setting": "[1]", "value": 73.3, "unit": "%"},
      {"measurement": "IC50", "setting": "[2]", "value": 1120, "unit": "nM"},
      {"measurement": "Activity", "setting": "[3]", "value": "Not Active"},
      {"measurement": "CC50 at 26 h", "setting": "[4]", "value": "> 20000", "unit": "nM"}
    ]},
    {"smiles": "NC(=O)c1ccc2c(c1)C(=O)C(=O)N2Cc1cn(Cc2ccc(C(F)(F)F)cc2F)nn1", "values": [
      {"measurement": "inhibition", "setting": "[1]", "value": 78.1, "unit": "%"},
      {"measurement": "IC50", "setting": "[2]", "value": 530, "unit": "nM"},
      {"measurement": "Activity", "setting": "[3]", "value": "Not Active"},
      {"measurement": "CC50 at 26 h", "setting": "[4]", "value": "> 20000", "unit": "nM"}
    ]},
    {"smiles": "NC(=O)c1ccc2c(c1)C(=O)C(=O)N2Cc1cn(Cc2cccc(Cl)c2)nn1", "values": [
      {"measurement": "inhibition", "setting": "[1]", "value": 76.4, "unit": "%"},
      {"measurement": "IC50", "setting": "[2]", "value": 440, "unit": "nM"},
      {"measurement": "Activity", "setting": "[3]", "value": "Not Active"},
      {"measurement": "CC50 at 26 h", "setting": "[4]", "value": "> 20000", "unit": "nM"},
      {"measurement": "inhibition", "setting": "[5]", "value": "Active"},
      {"measurement": "inhibition", "setting": "[6]", "value": "Active"}
    ]}
  ]
}
